Test results: ChEMBL document CHEMBL1148530, “Discovery of new antitubercular oxazolyl thiosemicarbazones” (J Med Chem, 2006)
Values after ≈ are worked out from the molar mass of the structure shown. Active and inactive are the calls of the source. The calls are words filed in the database; no cut-off is given here.

Legend:
[1] = tested on: Mycobacterium tuberculosis; assay: Antimycobacterial activity against Mycobacterium tuberculosis H37Rv; assay type: functional
Method in brief: (§1)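 MIC determined by agar dilution, following the NCCLS-recommended approach, in duplicate. Strains were M. tuberculosis H37Rv and a multidrug-resistant M. tuberculosis. Concentrations were tested up to 25 µg/mL.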

Vero [2] = assay: Cytotoxicity against Vero cell line; assay type: functional, cell-based; conditions: Chlorocebus sabaeus
[3] = tested on: Mycobacterium tuberculosis; assay: Activity against Mycobacterium tuberculosis H37Rv infected in CD1 mouse assessed as decrease in bacterial load relative to control in lung at 50 mg/kg, ip; assay type: functional; conditions: route intraperitoneal
Method in brief: (§2)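 Female CD-1 mice, 6 weeks old, infected intravenously via the caudal vein with about 10⁷ viable M. tuberculosis ATCC 35801. Intraperitoneal treatment for 10 days after inoculation.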

[4] = tested on: Mycobacterium tuberculosis; assay: Activity against Mycobacterium tuberculosis H37Rv infected in CD1 mouse assessed as decrease in bacterial load relative to control in spleen at 50 mg/kg, ip; assay type: functional; conditions: route intraperitoneal; method in brief: as §2
[5] = tested on: Mycobacterium tuberculosis; assay: Activity against Mycobacterium tuberculosis H37Rv infected in CD1 mouse assessed as decrease in bacterial load relative to control in spleen at 25 mg/kg, ip; assay type: functional; conditions: route intraperitoneal; method in brief: as §2
[6] = tested on: Mycobacterium tuberculosis; assay: Activity against Mycobacterium tuberculosis H37Rv infected in CD1 mouse assessed as decrease in bacterial load relative to control in lung at 25 mg/kg, ip; assay type: functional; conditions: route intraperitoneal; method in brief: as §2
[7] = tested on: Mycobacterium tuberculosis; assay: Antimycobacterial activity against Mycobacterium tuberculosis H37Rv at 25 ug/ml; assay type: functional, organism-based; method in brief: as §1
Vero [8] = assay: Selectivity index, IC50 for Vero cell line/ MIC for Mycobacterium tuberculosis H37Rv; assay type: functional
Method in brief: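 Vero cells were exposed to compound at 62.5 µg/mL for 72 h. Viability was read by MTT conversion to formazan. Selectivity index is the Vero IC50 divided by the agar-dilution MIC against the listed strain.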

Row | Compound | MIC [1] [µg/mL] | IC50 (Vero [2]) [µg/mL] | also measured
1 | C/C(=N\N=C(/S)Nc1ncc(C2CCC2)o1)c1ccccc1O | 3.12 (≈ 9.44 µM) | – | –
2 | Oc1ccccc1/C=N/N=C(\S)Nc1ncc(C2CCC2)o1 | 6.25 (≈ 19.8 µM) | – | –
3 | CC[C@@H](CO)NCCN[C@@H](CC)CO [ETHAMBUTOL] | 1.56 (≈ 7.64 µM) | > 62.5 | –
4 | COc1ccc(/C=N/N=C(\S)Nc2ncc(C3CCC3)o2)cc1 | 6.25 (≈ 18.9 µM) | – | –
5 | O=[N+]([O-])c1ccccc1/C=N/N=C(\S)Nc1ncc(C2CCC2)o1 | 0.78 (≈ 2.26 µM) | – | –
6 | C/C(=N\N=C(/S)Nc1ncc(C2CCC2)o1)c1ccc(O)cc1 | 3.12 (≈ 9.44 µM) | – | –
7 | COc1c(N2CCNC(C)C2)c(F)cc2c(=O)c(C(=O)O)cn(C3CC3)c12 (stereo not drawn) [GATIFLOXACIN] | 0.2 (≈ 0.533 µM) | > 62.5 | Log10 cfu [3]: 6.02; Log10 cfu [4]: 6.24
8 | C/C(=N\N=C(/S)Nc1ncc(C2CCC2)o1)c1ccccc1 | 3.12 (≈ 9.92 µM) | – | –
9 | NNC(=O)c1ccncc1 [ISONIAZID] | 0.05 (≈ 0.365 µM) | > 62.5 | Log10 cfu [5]: 4.11; Log10 cfu [6]: 5.12
10 | O=[N+]([O-])c1ccc(/C=N/N=C(\S)Nc2ncc(C3CCC3)o2)cc1 | 0.39 (≈ 1.13 µM) | < 62.5 | –
11 | COc1cc(/C=N/N=C(\S)Nc2ncc(C3CCC3)o2)ccc1O | 12.5 (≈ 36.1 µM) | – | –
12 | Oc1[nH]c2ccccc2c1/N=N/C(S)=N/c1ncc(C2CCC2)o1 | 25 (≈ 73.2 µM) | – | –
13 | CN(C)c1ccc(/C=N/N=C(\S)Nc2ncc(C3CCC3)o2)cc1 | 3.12 (≈ 9.08 µM) | – | –
14 | S=C(N/N=C/c1ccc(Cl)cc1)Nc1ncc(C2CCC2)o1 | 1.56 (≈ 4.66 µM) | – | –
15 | N/N=C(\S)Nc1ncc(C2CCC2)o1 | – | – | Activity [7]: inactive
16 | S=C(N/N=C(\c1ccccc1)c1ccc(Br)cc1)Nc1ncc(C2CCC2)o1 | 0.05 (≈ 0.11 µM) | > 62.5 | Log10 cfu [3]: 5.78; Log10 cfu [4]: 5.12
17 | O=[N+]([O-])c1cccc(/C=N/N=C(\S)Nc2ncc(C3CCC3)o2)c1 | 0.78 (≈ 2.26 µM) | < 62.5 | –
18 | CO[C@H]1/C=C/O[C@@]2(C)Oc3c(C)c(O)c4c(O)c(c(/C=N/N5CCN(C)CC5)c(O)c4c3C2=O)NC(=O)/C(C)=C\C=C\[C@H](C)[C@H](O)[C@@H](C)[C@@H](O)[C@@H](C)[C@H](OC(C)=O)[C@@H]1C [RIFAMPIN] | 0.1 (≈ 0.122 µM) | > 62.5 | –
19 | C/C(=N\N=C(/S)Nc1ncc(C2CCC2)o1)c1ccc([N+](=O)[O-])cc1 | 0.2 (≈ 0.556 µM) | 62.5 (≈ 174 µM) | –
20 | S=C(NN=C(Cc1ccccc1)Cc1ccccc1)Nc1ncc(C2CCC2)o1 | 6.25 (≈ 15.4 µM) | – | –
21 | C/C(=N\N=C(/S)Nc1ncc(C2CCC2)o1)c1ccc(N)cc1 | 0.78 (≈ 2.37 µM) | 62.5 (≈ 190 µM) | –
22 | C/C(=N\N=C(/S)Nc1ncc(C2CCC2)o1)c1ccc(C)cc1 | 0.78 (≈ 2.37 µM) | – | –
23 | Cc1ccc(/C=N/N=C(\S)Nc2ncc(C3CCC3)o2)cc1 | 3.12 (≈ 9.92 µM) | < 62.5 | –
24 | S=C(NN=C(c1ccccc1)c1ccccc1)Nc1ncc(C2CCC2)o1 | 0.1 (≈ 0.266 µM) | > 62.5 | Selectivity index (Vero [8]): >1250
25 | Oc1[nH]c2ccc(F)cc2c1/N=N/C(S)=N/c1ncc(C2CCC2)o1 | 12.5 (≈ 34.8 µM) | – | –
